Assays:
[1] = Inhibition of Sonic-induced hedgehog signalling in mouse NIH3T3 cells after 48 hrs by Gli-luciferase reporter assay; format: cell-based; conditions: NIH3T3, 48 h
How it was run: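 NIH3T3 cells stably carrying a Gli-luciferase reporter were kept in DMEM with 10% FBS and 1 µg/mL puromycin, then seeded at 2×10^4 cells/well overnight at 37 °C. Compounds at 0.05–300 nM (8 concentrations) were added in medium with 0.5% FBS and 0.7 µg/mL Sonic Hh agonist, n=4 wells, for 48 h. Readout was the Firefly/Renilla luciferase ratio in lysates.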

[2] = Cmax in Sprague-Dawley rat at 1 mg/kg, iv by LC/MS/MS analysis; format: ADME, organism-based; design: dose 1 mg/kg, route intravenous; conditions: in vivo
How it was run: (§1)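 Male SD rats, 180–240 g, 3 per compound; single dose of 1 mg/kg iv or 5 mg/kg po, dosing volume 5 mL/kg. Blood was sampled from 2 min to 24 h and centrifuged at 4 °C. Plasma underwent protein precipitation, then LC/MS/MS in SRM mode with an internal standard. Parameters were derived by noncompartmental analysis.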

[3] = Cmax in Sprague-Dawley rat at 5 mg/kg, po by LC/MS/MS analysis; format: ADME, organism-based; design: dose 5 mg/kg, route oral; conditions: in vivo; how it was run: as §1
[4] = AUC (0 to t) in Sprague-Dawley rat at 1 mg/kg, iv by LC/MS/MS analysis; format: ADME, organism-based; conditions: in vivo
How it was run: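 Male SD rats, 3 per compound, 180–240 g, single iv dose at 1 mg/kg, dosing volume 5 mL/kg. Blood sampled at 2, 5, 15, 30 min and 1, 2, 4, 6, 8, 10, 24 h, then centrifuged at 4 °C. Plasma protein-precipitated and analysed by LC/MS/MS in SRM mode with internal standard. AUC(0-t) obtained by noncompartmental analysis.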

[5] = AUC (0 to t) in Sprague-Dawley rat at 5 mg/kg, po by LC/MS/MS analysis; format: ADME, organism-based; conditions: in vivo; how it was run: as §1
[6] = Apparent volume of distribution in Sprague-Dawley rat at 1 mg/kg, iv by LC/MS/MS analysis; conditions: in vivo
Rattus norvegicus = test: Apparent volume of distribution in Sprague-Dawley rat at 5 mg/kg, po by LC/MS/MS analysis; conditions: in vivo
[7] = Clearance in Sprague-Dawley rat at 1 mg/kg, iv by LC/MS/MS analysis; format: ADME, organism-based; conditions: in vivo; how it was run: as §1
[8] = Clearance in Sprague-Dawley rat at 5 mg/kg, po by LC/MS/MS analysis; format: ADME, organism-based; conditions: in vivo; how it was run: as §1
[9] = Mean resident time (0 to t) in Sprague-Dawley rat at 1 mg/kg, iv by LC/MS/MS analysis; format: ADME, organism-based; conditions: in vivo; how it was run: as §1
[10] = Mean resident time (0 to t) in Sprague-Dawley rat at 5 mg/kg, po by LC/MS/MS analysis; format: ADME, organism-based; conditions: in vivo; how it was run: as §1
[11] = Half life in Sprague-Dawley rat at 1 mg/kg, iv by LC/MS/MS analysis; format: ADME, organism-based; conditions: in vivo; how it was run: as §1
[12] = Half life in Sprague-Dawley rat at 5 mg/kg, po by LC/MS/MS analysis; format: ADME, organism-based; conditions: in vivo; how it was run: as §1
[13] = Oral bioavailability in Sprague-Dawley rat at 5 mg/kg; format: ADME, organism-based; conditions: in vivo; how it was run: as §1
Mus musculus [14] = test: Toxicity in BALB/C mouse xenografted with human LS174T cells assessed as mortality at 75 mg/kg, bid administered for 10 days; format: organism-based; conditions: in vivo, 240 h
How it was run: (§2)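 Male BALB/C nude mice (18–20 g) kept under SPF conditions. LS-174T cells at 2.5×10^7 cells/mL injected subcutaneously into the right flank. Once tumors reached about 100 mm3, mice were randomized to groups of 6 (vehicle group n = 9) and dosed orally once or twice daily for 10 days. Controls received solvent. Body weight and tumor volume were measured twice weekly and deaths recorded.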

LS174T [15] = test: Antitumor activity against human LS174T cells xenografted in BALB/C mouse assessed as tumor weight inhibition at 75 mg/kg, bid administered for 10 days measured twice per week; format: functional; conditions: 240 h, read-out: TGI
How it was run: (§3)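 Male BALB/c nude mice, 18–20 g, kept under SPF conditions. LS-174T cells at 2.5×10^7 cells/mL were injected s.c. into the right flank, and tumors were grown to about 100 mm3. Mice were randomized, n=6 treated and n=9 vehicle. Oral dosing ran qd or bid for 10 days; vehicle controls got the same volume of solvent. Tumor volume = length×width²/2, measured twice weekly. IR = (control − treated)/control for tumor weight or volume at day 10.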

LS174T [16] = test: Antiproliferative activity against human LS174T cells after 72 hrs by CellTiter-Glo luminescent cell viability assay; format: functional, cell-based
How it was run: (§4)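 Cells were grown in DMEM with 10% FBS, seeded at a density suited to each line, and left 24 h at 37 °C. Compounds were prepared in DMSO, diluted in medium over a concentration series starting at 100 µM, and applied for 72 h. CellTiter-Glo reagent was added for 30 min at room temperature before reading luminescence. IC50 came from four-parameter curve fitting.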

[17] = Antiproliferative activity against human PC3 cells after 72 hrs by CellTiter-Glo luminescent cell viability assay; format: functional, cell-based; conditions: PC-3, 72 h; how it was run: as §4
[18] = Antiproliferative activity against human BxPC3 cells after 72 hrs by CellTiter-Glo luminescent cell viability assay; format: functional, cell-based; conditions: BXPC-3, 72 h; how it was run: as §4
LS174T [19] = test: Antitumor activity against human LS174T cells xenografted in BALB/C mouse assessed as tumor weight inhibition at 37.5 mg/kg, qd administered for 10 days measured twice per week; format: functional; conditions: 240 h, read-out: TGI; how it was run: as §3
LS174T [20] = test: Antitumor activity against human LS174T cells xenografted in BALB/C mouse assessed as tumor weight inhibition at 75 mg/kg, qd administered for 10 days measured twice per week; format: functional; conditions: 240 h, read-out: TGI; how it was run: as §3
LS174T [21] = test: Antitumor activity against human LS174T cells xenografted in BALB/C mouse assessed as tumor weight inhibition at 150 mg/kg, qd administered for 10 days measured twice per week; format: functional; conditions: 240 h, read-out: TGI; how it was run: as §3
Mus musculus [22] = test: Toxicity in BALB/C mouse xenografted with human LS174T cells assessed as mortality at 37.5 to 150 mg/kg, qd administered for 10 days; format: organism-based; conditions: in vivo, 240 h; how it was run: as §2
Mus musculus [23] = test: Toxicity in BALB/C mouse xenografted with human LS174T cells assessed as loss of body weight at 75 mg/kg, bid administered for 10 days measured twice per week; format: organism-based; conditions: in vivo, 240 h; how it was run: as §2
Mus musculus [24] = test: Toxicity in BALB/C mouse xenografted with human LS174T cells assessed as loss of body weight at 37.5 to 150 mg/kg, qd administered for 10 days measured twice per week; format: organism-based; conditions: in vivo, 240 h; how it was run: as §2
LS174T [25] = test: Antitumor activity against human LS174T cells xenografted in BALB/C mouse assessed as tumor volume inhibition at 75 mg/kg, bid administered for 10 days measured twice per week; conditions: 240 h, read-out: TGI
LS174T [26] = test: Antitumor activity against human LS174T cells xenografted in BALB/C mouse assessed as tumor volume inhibition at 37.5 mg/kg, qd administered for 10 days measured twice per week; format: functional; conditions: 240 h, read-out: TGI; how it was run: as §3
LS174T [27] = test: Antitumor activity against human LS174T cells xenografted in BALB/C mouse assessed as tumor volume inhibition at 75 mg/kg, qd administered for 10 days measured twice per week; format: functional; conditions: 240 h, read-out: TGI; how it was run: as §3
LS174T [28] = test: Antitumor activity against human LS174T cells xenografted in BALB/C mouse assessed as tumor volume inhibition at 150 mg/kg, qd administered for 10 days measured twice per week; format: functional; conditions: 240 h, read-out: TGI; how it was run: as §3

SMILES | IC50 [1] [nM] | Cmax [2] [ng/mL] | Cmax [3] [ng/mL] | AUC(0-t) [4] [ng·h/mL] | AUC(0-t) [5] [ng·h/mL] | Vd [6] [L/kg] | Vd(app) (Rattus norvegicus) [L/kg] | clearance [7] [mL/min/kg] | CL/F [8] [mL/min/kg] | MRT last [9] [h] | MRT last [10] [h] | half-life [11] [h] | half-life [12] [h] | bioavailability [13] [%] | also measured
Cc1ccc(CN2CCOCC2)cc1NC(=O)c1ccc(Nc2ncc(C3CC3)c(-c3ccc(OC(F)(F)F)cc3)n2)cc1 | 11.9 | – | – | – | – | – | – | – | – | – | – | – | – | – | –
Cc1c(C(=O)Nc2ccc(N3C[C@@H](C)O[C@@H](C)C3)nc2)cccc1-c1ccc(OC(F)(F)F)cc1 [SONIDEGIB] | 5.5 | 1930 | 1400 | 2200 | 8830 | 0.955 | 3.40593 | 7.69 | 9.72 | 1.58 | 5.4 | 1.43 | 4.01 | 80.6 | –
Cc1ccc(CN2CCN(C)CC2)cc1NC(=O)c1ccc(Nc2nccc(-c3ccc(OC(F)(F)F)cc3)n2)cc1 | 0.97 | – | – | – | – | – | – | – | – | – | – | – | – | – | –
Cc1ccc(CN(C)C)cc1NC(=O)c1ccc(Nc2nccc(-c3ccc(OC(F)(F)F)cc3)n2)cc1 | 3.04 | – | – | – | – | – | – | – | – | – | – | – | – | – | –
CCN(CC)Cc1ccc(C)c(NC(=O)c2ccc(Nc3ncc(F)c(-c4ccc(OC(F)(F)F)cc4)n3)cc2)c1 | 2.56 | – | – | – | – | – | – | – | – | – | – | – | – | – | –
Cc1ccc(CN2CCOCC2)cc1NC(=O)c1ccc(Nc2nccc(-c3ccc(OC(F)(F)F)cc3)n2)cc1 | 0.89 | 1200 | 635 | 2440 | 6220 | 2.87 | 7.12872 | 6.69 | 12.3 | 4.22 | 6.98 | 4.96 | 6.68 | 42 | Activity (Mus musculus [14]): Non-toxic; inhibition in vivo at 75 mg/kg (LS174T [15]): 23.3%; IC50 (LS174T [16]): 12200 nM; IC50 [17]: 14800 nM; IC50 [18]: 35400 nM; inhibition in vivo at 37.5 mg/kg (LS174T [19]): 10.2%; inhibition in vivo at 75 mg/kg (LS174T [20]): 9.9%; inhibition in vivo at 150 mg/kg (LS174T [21]): 21.1%; Activity (Mus musculus [22]): Non-toxic; Activity (Mus musculus [23]): Non-toxic; Activity (Mus musculus [24]): Non-toxic; inhibition in vivo at 75 mg/kg (LS174T [25]): 42.9%; inhibition in vivo at 37.5 mg/kg (LS174T [26]): 33%; inhibition in vivo at 75 mg/kg (LS174T [27]): 23.2%; inhibition in vivo at 150 mg/kg (LS174T [28]): 38.9%
Cc1ccc(CN2CCOCC2)cc1NC(=O)c1ccc(Nc2ncc(F)c(-c3ccc(OC(F)(F)F)cc3)n2)cn1 | 1.14 | 3140 | 86.6 | 1890 | 923 | 6.28 | 50.45546 | 8.37 | 80.8 | 4.23 | 7.74 | 8.85 | 7.24 | – | –
Cc1ccc(CN2CCOCC2)cc1NC(=O)c1ccc(Nc2nccc(-c3ccc(OC(F)(F)F)cc3)n2)cn1 | 0.69 | – | 137 | – | 660 | – | 59.60185 | – | 123 | – | 4.83 | – | 5.56 | – | –
CS(=O)(=O)c1ccc(C(=O)Nc2ccc(Cl)c(-c3ccccn3)c2)c(Cl)c1 [VISMODEGIB] | 7.2 | – | 3640 | – | 22400 | – | – | – | 4.68 | – | 3.93 | – | 2.46 | > 100 | Activity (Mus musculus [14]): Non-toxic; inhibition in vivo at 75 mg/kg (LS174T [15]): 11.8%; IC50 (LS174T [16]): 45800 nM; IC50 [17]: 66800 nM; IC50 [18]: 48000 nM
